Source: ChEMBL document CHEMBL4610124, “Novel Thienopyrimidine Inhibitors of Leishmania N-Myristoyltransferase with On-Target Activity in Intracellular Amastigotes” (J Med Chem, 2020)

Tests used:
[1] = Inhibition of Leishmania donovani NMT using p60 SRC(2 to […]) as substrate by CPM dye based fluorescence assay
[2] = molecular target: T1, Glycylpeptide N-tetradecanoyltransferase 1 (Homo sapiens, UniProt P30419); format: ADME
T1 sequence (P30419 whole entry): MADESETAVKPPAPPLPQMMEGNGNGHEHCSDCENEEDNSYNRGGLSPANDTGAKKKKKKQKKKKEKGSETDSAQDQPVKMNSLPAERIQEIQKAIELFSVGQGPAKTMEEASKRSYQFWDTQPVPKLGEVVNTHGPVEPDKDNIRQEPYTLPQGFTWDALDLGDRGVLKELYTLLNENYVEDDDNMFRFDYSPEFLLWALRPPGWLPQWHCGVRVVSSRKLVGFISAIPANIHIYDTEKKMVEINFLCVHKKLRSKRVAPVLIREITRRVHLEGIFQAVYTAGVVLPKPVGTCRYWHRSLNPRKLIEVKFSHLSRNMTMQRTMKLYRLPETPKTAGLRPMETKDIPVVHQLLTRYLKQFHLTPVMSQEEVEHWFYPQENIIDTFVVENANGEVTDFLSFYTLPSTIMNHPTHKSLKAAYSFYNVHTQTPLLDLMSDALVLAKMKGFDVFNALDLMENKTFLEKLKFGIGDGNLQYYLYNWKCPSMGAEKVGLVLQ

[3] = tested on: human NMT1 versus Leishmania donovani NMT; assay: Selectivity ratio of IC50 for human NMT1 to IC50 for Leishmania donovani NMT; format: toxicity; conditions: read-out: Ratio IC50
Summary of the method: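 Ratio of IC₅₀ for HsNMT1 to IC₅₀ for LdNMT. Both were measured in a fluorogenic CPM assay, in which coenzyme A released by acyl transfer is detected with the thiol-reactive dye CPM.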

Leishmania donovani [4] = assay: Antileishmanial activity against Leishmania donovani MHOM/ET/67/HU3 intracellular amastigotes measured after 72 hrs by alamar blue dye based fluorescence assay; format: functional, organism-based; conditions: MHOM/ET/67/HU3, 72 h
Summary of the method: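 Ex vivo L. donovani LV9 amastigotes, kept by serial passage in Rag-2−/− mice, isolated from infected spleens by homogenization and saponin lysis. Plated at 4 × 10⁵ per well in RPMI with 20% heat-inactivated FCS, adenine, 20 mM MES (pH 5.5), hemin, biopterin and biotin.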

[5] = Inhibition of Leishmania major NMT using p60 SRC(2 to […]) as substrate by CPM dye based fluorescence assay
Leishmania donovani [6] = assay: Effect on total NMT expression in Leishmania donovani MHOM/ET/67/HU3 intracellular amastigotes after 12 hrs in presence of YnMyr by Western blot analysis; format: ADME, organism-based
Summary of the method: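 Amastigotes from spleens of Rag-2−/− mice, isolated by saponin lysis, seeded at 7.5 × 10⁷/mL in RPMI/10% FCS with inhibitor for 1 h at 37 °C. Then resuspended in fresh medium with inhibitor plus YnMyr (50 μM final) for 12 h. Lysates were click-labelled and run on SDS-PAGE, then immunoblotted with anti-LdNMT antibody.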

Structure (SMILES)	IC50 [1] [µM]	IC50 [2] [µM]	selectivity ratio [3]	EC50 (Leishmania donovani [4]) [µM]	IC50 [5] [µM]	Activity (Leishmania donovani [6])
CN(C)CCCN(C)c1ncc2sccc2n1	> 100					
CCN(C)c1nc(N(C)C2CCNCC2)nc2ccc(S(=O)(=O)Nc3c(C)nn(C)c3C)cc12		1.7	5.2			
CCN(C)c1nc(N(C)CCCN(C)C)nc2ccc(S(=O)(=O)Nc3c(C)nn(C)c3C)cc12	0.23	1.1	4.6			
CN(c1nc(N2CCC[C@H]2CC#N)c2sccc2n1)C1CCNCC1	0.21	1.6	7.8			
CN(CCCN(C)c1nc(N(C)CCC#N)c2sccc2n1)Cc1ccccc1	> 100					
CCN(C)c1nc(N(C)C2CCN(C)CC2)nc2ccsc12		7.9		> 50	0.73	
CN1CCC(N(C)c2nc(N(C)CCC#N)c3sccc3n2)CC1	0.34	5.7			0.2	Non-Toxic
CN1CCC(N(C)c2nc(N3CCC[C@H]3CC#N)c3sccc3n2)CC1	0.15	> 100	> 660	19		
CN(CCCO)c1nc(N(C)CCC#N)c2sccc2n1	> 100					
CC(C)CN1CCC(N(C)c2nc(N(C)CCC#N)c3sccc3n2)CC1	4	> 100	> 25			
CN(C)CCCN(C)c1nc(N(C)CCC#N)c2cc(Br)ccc2n1	0.35			17		
CN(CCC#N)c1nc(N(CCO)C2CCNCC2)nc2ccccc12					8.2	
CN(CCC#N)c1nc(N(C)C2CCOCC2)nc2ccsc12	> 100					
CN(C)CCCN(C)c1nc(N(C)CCC#N)c2sc(C(C)(C)C)cc2n1	0.36			37	0.16	
CN(CCC#N)c1nc(N(C)C2CCNC2)nc2ccccc12 (centres undefined)	5.8				4.9	
COCCN(C)c1nc(N2CCN(C)CC2)nc2ccsc12	23					
COC[C@@H]1CCCN1c1nc(N(C)C2CCNCC2)nc2ccsc12	4.3	5	1.2			
CN(CCC#N)c1nc(N(C)C2CCNCC2)nc2ccsc12	0.5	11	22	> 50		
CN(C)CCCN(C)c1nc(N(C)CCO)c2sccc2n1	22				36	

Structure (SMILES)	IC50 [1] [µM]	IC50 [2] [µM]	selectivity ratio [3]	EC50 (Leishmania donovani [4]) [µM]	IC50 [5] [µM]	Activity (Leishmania donovani [6])
COc1ccc2nc(N(C)CCCN(C)C)nc(N(C)CCC#N)c2c1	1.8	> 100	> 56			
CN(C)CCCN(C)c1nc(N2CCC[C@H]2CO)c2sccc2n1				> 50	19	
CCN1CCC(N(C)c2nc(N(C)CCC#N)c3ccccc3n2)CC1	0.97			> 50	0.95	
COC[C@@H]1CCCN1c1nc(N(C)C2CCN(C)CC2)nc2ccsc12	0.87	> 100	> 120	26		
CN1CCC(N(C)c2nc(N(C)CCC#N)c3sc(C(C)(C)C)cc3n2)C1 (centres undefined)						Non-Toxic
CN(CCC#N)c1nc(N(C)C2CCN(Cc3ccccc3)CC2)nc2ccsc12	27					
CC(C)CN(C)CCCN(C)c1nc(N(C)CCC#N)c2sccc2n1	> 100					
CN(CCC#N)c1nc(N(C)C2CCN(Cc3ccccc3)C2)nc2cc(C(C)(C)C)sc12 (centres undefined)	7.8					
CN1CCC(N(C)c2nc(N(C)CCC#N)c3cc(Br)ccc3n2)C1 (centres undefined)	5.5	> 100	> 18			
Cc1ccccc1-c1ccc2nc(N(C)CCCN(C)C)nc(N(C)CCC#N)c2c1	0.67	> 100	> 150			
CN(CCC#N)c1nc(N(C)C2CCNC2)nc2cc(C(C)(C)C)sc12 (centres undefined)	5.5	> 100	> 18	21		
CN(C)CCCN(C)c1nccc(N(C)CCC#N)n1	> 100	> 100				
COCCN(C)c1nc(N(C)CCCN(C)C)nc2ccsc12	44					
CN(CCC#N)c1nc(N(C)C2CCN(Cc3ccccc3)C2)nc2ccsc12 (centres undefined)	> 100					
CN(C)CCCN(C)c1nc(N(C)CCC(N)=O)c2sccc2n1				> 50	13	
CN1CCC(N(C)c2nc(N(C)CCC#N)c3cc(Br)ccc3n2)CC1	0.95	> 100	> 20			
CN(C)CCCN(C)c1nc(N(C)CCC#N)c2cccnc2n1	2.4	> 100	> 42			
CN(C)CCCN(C)c1nc(N(C)CCC#N)c2cc(-c3ccccc3)ccc2n1	0.39	> 100	> 260			
CN(C)CCCN(C)c1nc(N(C)CCC#N)c2c(ncn2C)n1	> 100	> 100				

Structure (SMILES)	IC50 [1] [µM]	IC50 [2] [µM]	selectivity ratio [3]	EC50 (Leishmania donovani [4]) [µM]	IC50 [5] [µM]	Activity (Leishmania donovani [6])
CN1CCC(N(C)c2nc(N(C)CCC#N)c3sc(C(C)(C)C)cc3n2)CC1	0.046	0.55			0.042	
COc1ccc(-c2ccc3nc(N(C)CCCN(C)C)nc(N(C)CCC#N)c3c2)c(C)c1	6.6	> 100	> 15			
CN1CCC(N(C)c2nc(N(C)CCC#N)c3ccccc3n2)C1 (centres undefined)	9.5			6.6		Non-Toxic
CN(CCC#N)c1nc(N(C)[C@H]2C[C@H]3CC[C@@H](C2)N3C)nc2ccccc12	16	> 100		> 50	13	
CN(CCC#N)c1nc(N(C)C2CCNCC2)nc2ccccc12		> 100		> 50	1.1	
CN(C)CCCN(C)c1nc(N(C)CCCO)c2sccc2n1				> 50	40	
CN1CCN(c2nc(N(C)CCC#N)c3sccc3n2)CC1	30					
CN(CCC#N)c1nc(N2CCNCC2)nc2ccsc12	28					
COc1ccc2nc(N(C)C3CCN(C)CC3)nc(N(C)CCC#N)c2c1	0.5	> 100	> 200			
CCN(C)c1nc(N(C)C2CCN(C)CC2)nc2ccc(S(=O)(=O)Nc3c(C)nn(C)c3C)cc12	0.2	2.3	11			
CCN(C)c1nc(N(C)C2CCN(Cc3ccccc3)CC2)nc2ccsc12	> 100					
CN(C)CCCN(C)c1nc(N(C)CCC#N)c2ccccc2n1				> 50	2.1	
CC(=O)N(C)CCN(C)c1nc(N(C)CCCN(C)C)nc2ccsc12	> 100	> 100				
CNCCCN(C)c1nc(N(C)CCC#N)c2sccc2n1	5.2					
CN(C)CCCN(C)c1nc(N(C)CCC(=O)N(C)C)c2sccc2n1	54					
COc1ccc2c(N(C)CCC#N)nc(N(C)CCCN(C)C)nc2c1	9.5					
CN(C)CCCN(C)c1nc(N(C)CCC#N)c2sccc2n1	0.15 to 0.59	> 100	> 170	> 50	2.7	
CCN(C)c1nc(N(C)CCCN(C)C)nc2ccsc12		> 100	> 8		13	
